ChEMBL document CHEMBL1157240, “Caminosides B-D, antimicrobial glycolipids isolated from the marine sponge Caminus sphaeroconia” (J Nat Prod, 2006)
Calls of active or inactive are those of the source. The rule behind the calls is not given here.

Assays:
[1] = test system: Stenotrophomonas maltophilia; test: Antimicrobial activity against Xanthomonas maltophilia assessed per disk; type: functional
[2] = test system: Staphylococcus aureus; test: Antimicrobial activity against methicillin-resistant Staphylococcus aureus assessed per disk; type: functional
[3] = test system: Escherichia coli; test: Antimicrobial activity against enteropathogenic Escherichia coli assessed as inhibition of type 3 secretion by gel electrophoresis; type: functional, organism-based
Summary of the method: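 EPEC cultured 24 h with test material, then centrifuged to give a bacterial pellet and a supernatant holding all secreted proteins. The pellet was inspected by eye, and samples that clearly shrank it were excluded as having general antibiotic or cytotoxic action.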

[4] = test system: Globisporangium ultimum; test: Antimicrobial activity against Pythium ultimum assessed per disk; type: functional
[5] = test system: Enterococcus; test: Antimicrobial activity against vancomycin-resistant Enterococcus assessed per disk; type: functional
[6] = test system: Escherichia coli; test: Antimicrobial activity against Escherichia coli; type: functional, organism-based

What does the source list for `CCCCCCCCC[C@H](CCCCCCCC(C)=O)O[C@@H]1O[C@H](COC(C)=O)[C@@H](OC(C)=O)[C@H](OC(C)=O)[C@H]1O[C@@H]1O[C@H](CO[C@@H]2O[C@H](C)[C@H](OC(C)=O)[C@H](OC(C)=O)[C@@H]2OC(C)=O)[C@@H](OC(C)=O)[C@H](OC(=O)CCC)[C@H]1O[C@@H]1O[C@@H](C)[C@H](OC(C)=O)[C@@H](OC(C)=O)[C@@H]1OC(C)=O` [CAMINOSIDE A PERACETATE]?
MIC [1]: >25 µg; MIC [2]: >100 µg; Activity [3]: inactive; MIC [4]: >100 µg; MIC [5]: >100 µg

For `CCCCCCCCC[C@H](CCCCCCCC(C)=O)O[C@@H]1O[C@H](CO)[C@@H](O)[C@H](O)[C@H]1O[C@@H]1O[C@H](CO[C@@H]2O[C@H](C)[C@H](O)[C@H](O)[C@@H]2O)[C@@H](OC(C)=O)[C@H](OC(=O)CCC)[C@H]1O[C@@H]1O[C@@H](C)[C@H](O)[C@@H](OC(=O)CCC)[C@@H]1O`, which IC50 [3] is on record?
Its IC50 is 20 µM.

How did the MIC [1] turn out when `CCCCCCCCC[C@H](CCCCCCCC(C)=O)O[C@@H]1O[C@H](CO)[C@@H](O)[C@H](O)[C@H]1O[C@@H]1O[C@H](CO[C@@H]2O[C@H](C)[C@H](O)[C@H](O)[C@@H]2O)[C@@H](OC(C)=O)[C@H](OC(=O)CCC)[C@H]1O[C@@H]1O[C@@H](C)[C@H](O)[C@@H](O)[C@@H]1O` [CAMINOSIDES A] was run?
Its MIC is 25 µg.

And the MIC [2]?
The MIC was 12.5 µg.

What about the Activity [3] of the same compound?
Its Activity is “Active”.

What about the IC50 [3] of the same compound?
The IC50 was 20 µM.

And the MIC [4]?
The MIC was 50 µg.

And the MIC [5]?
The MIC was 12.5 µg.

What about the Activity [6] of the same compound?
The Activity was “inactive”.
